Experimental data as given in ChEMBL document CHEMBL4130429, “Hydroxytriazole derivatives as potent and selective aldo-keto reductase 1C3 (AKR1C3) inhibitors discovered by bioisosteric scaffold hopping approach” (Eur J Med Chem, 2017).
The source made the active and inactive calls. No cut-off for these calls is given here.

What was measured:
[1] = target: T1, Aldo-keto reductase family 1 member C3 (Homo sapiens, UniProt P42330); assay: Inhibition of recombinant human AKR1C3 expressed in Escherichia coli BL21 (DE) using [14C]androstenedione as substrate in presence of NADPH generating system
T1 sequence (P42330 whole entry): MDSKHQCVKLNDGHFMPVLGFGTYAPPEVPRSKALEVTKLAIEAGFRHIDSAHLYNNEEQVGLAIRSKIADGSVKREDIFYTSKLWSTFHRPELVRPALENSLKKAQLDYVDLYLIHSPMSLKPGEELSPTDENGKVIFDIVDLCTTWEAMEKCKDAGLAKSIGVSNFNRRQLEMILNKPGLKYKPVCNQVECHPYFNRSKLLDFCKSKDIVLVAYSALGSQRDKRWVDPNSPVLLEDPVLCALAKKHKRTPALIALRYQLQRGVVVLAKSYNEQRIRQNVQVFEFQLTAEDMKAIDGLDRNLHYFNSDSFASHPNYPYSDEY
Method in brief: (§1)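 E. coli expressing AKR1C3, unlysed, suspended in 100 mM phosphate pH 6.6 (~15 µg protein). Incubated with [14C]androstenedione (6×10^-4 µCi), Tween 80 0.1 mg/mL, 1 mM ATP, 1 mM MgCl2 and NADPH-generating system (1 mM NADP+, 3 mM glucose-6-phosphate, 3 U G6PDH) for 30 min at 30 °C with shaking. Conversion to testosterone quantified by radioactivity scanning of TLC.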

[2] = target: T2, Aldo-keto reductase family 1 member C3 (Homo sapiens) (UniProt P42330); assay: Inhibition of recombinant human AKR1C3 expressed in Escherichia coli BL21 […] at 50 uM using [14C]androstenedione as substrate in presence of NADPH generating system; method in brief: as §1
T2 sequence (whole entry): T1 sequence (P42330 whole entry)

[3] = target: T3, Prostaglandin G/H synthase 1 (Ovis aries, UniProt P05979); assay: Inhibition of ovine COX1 assessed as reduction in PGF2alpha production by ELISA
T3 sequence (P05979 whole entry): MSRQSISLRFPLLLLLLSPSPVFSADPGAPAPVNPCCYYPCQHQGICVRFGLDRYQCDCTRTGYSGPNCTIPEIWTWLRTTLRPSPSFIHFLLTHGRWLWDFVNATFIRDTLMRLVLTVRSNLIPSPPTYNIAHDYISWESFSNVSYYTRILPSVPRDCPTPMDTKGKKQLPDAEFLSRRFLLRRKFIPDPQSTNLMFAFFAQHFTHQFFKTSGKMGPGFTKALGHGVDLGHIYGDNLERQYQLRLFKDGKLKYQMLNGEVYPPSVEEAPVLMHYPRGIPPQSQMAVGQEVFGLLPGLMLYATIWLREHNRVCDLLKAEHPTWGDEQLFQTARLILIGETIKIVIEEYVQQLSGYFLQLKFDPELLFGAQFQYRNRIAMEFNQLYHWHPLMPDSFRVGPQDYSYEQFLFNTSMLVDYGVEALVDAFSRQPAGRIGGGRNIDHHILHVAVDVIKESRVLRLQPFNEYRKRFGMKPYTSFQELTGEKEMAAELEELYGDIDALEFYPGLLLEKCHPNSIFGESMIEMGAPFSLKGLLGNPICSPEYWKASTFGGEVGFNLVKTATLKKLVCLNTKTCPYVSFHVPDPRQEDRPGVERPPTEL
Method in brief: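 Commercial COX (ovine COX-1/human COX-2) inhibitor screening kit. PGH2 formed by COX is reduced by SnCl2 to PGF2α, which is quantified by ELISA absorbance. IC50 by linear regression. Mean ± SE of at least three experiments.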

[4] = target: T1, Aldo-keto reductase family 1 member C3; assay: Inhibition of AKR1C3 (unknown origin) using S-tetralol as substrate in presence of NADP+ by fluorimtery
Method in brief: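 Purified recombinant enzyme (GST-tagged, glutathione-sepharose purified, thrombin-cleaved) with S-tetralol in 100 mM phosphate pH 7, 200 µM NADP+, 10% ethanol. […] NADPH formation followed fluorimetrically (ex 340/em 460 nm) at 37 °C. IC50 from initial velocities versus solvent controls; means of two experiments in triplicate.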

[5] = target: T4, Aldo-keto reductase family 1 member C2 (Homo sapiens, UniProt P52895); assay: Inhibition of AKR1C2 (unknown origin) using S-tetralol as substrate by fluorimtery
T4 sequence (P52895 whole entry): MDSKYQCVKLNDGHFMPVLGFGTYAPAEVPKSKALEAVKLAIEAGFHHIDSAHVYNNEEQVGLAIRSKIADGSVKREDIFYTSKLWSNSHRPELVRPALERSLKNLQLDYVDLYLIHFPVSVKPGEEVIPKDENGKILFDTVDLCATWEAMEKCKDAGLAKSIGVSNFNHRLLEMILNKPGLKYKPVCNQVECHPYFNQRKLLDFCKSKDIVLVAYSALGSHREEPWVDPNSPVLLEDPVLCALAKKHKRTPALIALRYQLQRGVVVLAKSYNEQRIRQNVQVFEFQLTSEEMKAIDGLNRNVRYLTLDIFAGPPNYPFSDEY
Method in brief: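 Purified recombinant enzyme (GST-tagged, glutathione-sepharose purified, thrombin-cleaved) with S-tetralol in 100 mM phosphate pH 7, 200 µM NADP+, 10% ethanol. IC50 from initial velocities versus solvent controls; means of two experiments in triplicate.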

Homo sapiens [6] = species on record: Homo sapiens; assay: Selectivity index, ratio of IC50 for AKR1C2 (unknown origin) to IC50 for AKR1C3 (unknown origin)
[7] = target: T5, Prostaglandin G/H synthase 1 (Ovis aries) (UniProt P05979); assay: Inhibition of ovine COX1 assessed as reduction in PGF2alpha production at 100 uM by ELISA
T5 sequence (whole entry): T3 sequence (P05979 whole entry)

[8] = Selectivity index, ratio of IC50 for ovine COX1 to IC50 for AKR1C3 (unknown origin)
Homo sapiens [9] = species on record: Homo sapiens; assay: Selectivity index, ratio of IC50 for human COX2 to IC50 for AKR1C3 (unknown origin)
CWR22R [10] = assay: Antiproliferative activity against human 22Rv1 cells after 72 hrs by sulforhodamine B colorimetric proliferation assay; type: functional, cell-based; settings: 22Rv1, 72 h
Method in brief: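 22RV1 castration-resistant prostate cells were seeded at 10,000 cells/well in RPMI with 10% charcoal-stripped serum and allowed to adhere for 24 h at 37 °C, 5% CO2. Inhibitor dilutions in ethanol were added in triplicate for 72 h, with ethanol-matched controls (max 1% v/v). Growth was read by SRB and given as %T/C (treated/control OD). Means of two experiments, each in triplicate.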

[11] = target: Prostaglandin G/H synthase 2 (Homo sapiens) (UniProt P35354); assay: Inhibition of human COX2 assessed as reduction in PGF2alpha production at 100 uM by ELISA
CWR22R [12] = assay: Antiproliferative activity against human 22Rv1 cells at 10 uM after 72 hrs by sulforhodamine B colorimetric proliferation assay; type: functional, cell-based
CWR22R [13] = assay: Inhibition of AKR1C3-mediated testosterone production in human 22Rv1 cells at 100 uM after 1 hr in presence of androstenedione by ELISA; type: functional; settings: 22Rv1, 1 h
CWR22R [14] = assay: Inhibition of AKR1C3-mediated testosterone production in human 22Rv1 cells after 1 hr in presence of androstenedione by ELISA; type: functional, cell-based
Method in brief: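 22RV1 cells seeded at 30,000/well in RPMI with 10% charcoal-stripped serum, 24 h. Inhibitor added at four concentrations for 1 h, then 28 nM androstenedione, further 24 h. Supernatant testosterone measured by ELISA at 405 nm against a standard curve, corrected for androstenedione cross-reactivity. Means of two experiments in triplicate.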

CWR22R [15] = assay: Antiproliferative activity against human 22Rv1 cells at 60 uM after 72 hrs by sulforhodamine B colorimetric proliferation assay; type: functional, cell-based
CWR22R [16] = assay: Synergistic antiproliferative activity against human 22Rv1 cells at 60 uM after 72 hrs in presence of 10 uM abiraterone by sulforhodamine B colorimetric proliferation assay; type: functional
Method in brief: (§2)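 Co-treatment by SRB assay: 22RV1 cells in RPMI with 10% charcoal-stripped serum, given 60 µM inhibitor with or without 10 µM abiraterone or 20 µM enzalutamide for 72 h. Growth expressed as % T/C (mean OD treated/control ×100). Means of two experiments in triplicate.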

CWR22R [17] = assay: Synergistic antiproliferative activity against human 22Rv1 cells at 60 uM after 72 hrs in presence of 20 uM enzalutamide by sulforhodamine B colorimetric proliferation assay; type: functional; method in brief: as §2
CWR22R [18] = assay: Antiproliferative activity against human 22Rv1 cells at 20 uM after 72 hrs by sulforhodamine B colorimetric proliferation assay; type: functional, cell-based

Chain of Prostaglandin G/H synthase 2 (Homo sapiens) (P35354 whole entry, looked up): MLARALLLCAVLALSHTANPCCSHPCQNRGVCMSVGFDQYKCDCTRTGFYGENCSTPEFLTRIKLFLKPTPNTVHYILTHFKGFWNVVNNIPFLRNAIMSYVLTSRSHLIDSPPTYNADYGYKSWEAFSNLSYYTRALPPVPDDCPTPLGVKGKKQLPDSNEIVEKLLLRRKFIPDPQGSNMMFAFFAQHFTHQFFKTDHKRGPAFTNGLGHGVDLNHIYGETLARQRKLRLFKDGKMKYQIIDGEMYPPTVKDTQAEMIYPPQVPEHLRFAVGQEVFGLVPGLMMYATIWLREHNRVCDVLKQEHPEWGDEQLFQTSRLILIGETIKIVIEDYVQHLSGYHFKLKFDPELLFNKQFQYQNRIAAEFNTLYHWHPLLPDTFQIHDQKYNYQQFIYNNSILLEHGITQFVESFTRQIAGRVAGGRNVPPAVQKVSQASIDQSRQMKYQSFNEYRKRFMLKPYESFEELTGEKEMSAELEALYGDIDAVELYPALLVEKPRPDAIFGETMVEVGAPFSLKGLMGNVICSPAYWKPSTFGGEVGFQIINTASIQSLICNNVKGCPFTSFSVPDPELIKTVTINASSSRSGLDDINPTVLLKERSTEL

Cn1nc(O)c(C(=O)Nc2cccc(C(F)(F)F)c2)n1
IC50 [1]: > 50 µM
inhibition [2]: 18.5%

O=C(Nc1cccc(C(F)(F)F)c1)c1c(O)nnn1Cc1ccccc1
IC50 [1]: 10.2 µM
IC50 [3]: > 100 µM
IC50 [4]: 480 nM
IC50 [5]: 62.9 µM
Ratio IC50 (Homo sapiens [6]): 131
inhibition [7]: 15%
Ratio IC50 [8]: > 208
Ratio IC50 (Homo sapiens [9]): > 208
IC50 (CWR22R [10]): 67.1 µM
inhibition [11]: 7.5%

C[C@]12CC[C@H](O)CC1=CC[C@@H]1[C@@H]2CC[C@]2(C)C(c3cccnc3)=CC[C@@H]12
Activity (CWR22R [12]): inactive

COc1ccc(Cn2nnc(O)c2C(=O)Nc2cccc(C(F)(F)F)c2)cc1
IC50 [1]: 3.56 µM
IC50 [3]: > 100 µM
IC50 [4]: 310 nM
IC50 [5]: 73.2 µM
Ratio IC50 (Homo sapiens [6]): 236
inhibition [7]: 0%
Ratio IC50 [8]: > 322
Ratio IC50 (Homo sapiens [9]): > 322
inhibition at 100 µM (CWR22R [13]): 50%
IC50 (CWR22R [10]): 81.4 µM
inhibition (CWR22R [14]): Dose-dependent effect
Activity (CWR22R [15]): inactive
Activity (CWR22R [16]): 45%
Activity (CWR22R [17]): 50%
inhibition [11]: 12%

O=C(Nc1cccc(C(F)(F)F)c1)c1nsnc1O
IC50 [1]: ≥ 50 µM
inhibition [2]: 47.2%

O=C(Nc1cccc(C(F)(F)F)c1)c1nonc1O
IC50 [1]: > 50 µM
inhibition [2]: 35.4%

O=C(O)c1ccccc1Nc1cccc(C(F)(F)F)c1 [FLUFENAMIC ACID]
IC50 [1]: 8.63 µM
IC50 [3]: 14 µM
IC50 [4]: 440 nM
IC50 (CWR22R [10]): 115 µM

CNC(=O)c1ccc(N2C(=S)N(c3ccc(C#N)c(C(F)(F)F)c3)C(=O)C2(C)C)cc1F
Activity (CWR22R [18]): inactive

O=C(Nc1cccc(C(F)(F)F)c1)c1c(O)nnn1CC1CC1
IC50 [1]: 13.2 µM
IC50 [3]: > 100 µM
IC50 [4]: 1600 nM
IC50 [5]: 70.6 µM
Ratio IC50 (Homo sapiens [6]): 44
inhibition [7]: 17%
Ratio IC50 [8]: > 63
Ratio IC50 (Homo sapiens [9]): > 63
inhibition [11]: 9.6%

O=C(Nc1cccc(C(F)(F)F)c1)c1nn(CC2CC2)nc1O
IC50 [1]: > 50 µM
inhibition [2]: 5.35%

Cn1nnc(O)c1C(=O)Nc1cccc(C(F)(F)F)c1
IC50 [1]: 32.8 µM
